# Data published in ChEMBL document CHEMBL1151773, “Synthesis and biological evaluation of amide derivatives of (5,6-dimethoxy-2,3-dihydro-1H-inden-1-yl)acetic acid as anti-inflammatory agents with reduced gastrointestinal ulcerogenecity” (Eur J Med Chem, 2008).
# How the values were obtained:
# Rattus norvegicus [1] = assay: Antipyretic activity in Wistar rat assessed as change in LPS-induced rectal temperature at 10 mg/kg, po administered 30 mins before LPS challenge after 2 hrs; format: functional
# Procedure, shortened: (§1)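 Adult female Wistar rats, 170±20 g, fasted 24 h, dosed orally at 09:00; 30 min later E. coli 0111:B4 phenol-extracted LPS in apyrogenic saline given i.p. Rectal temperature by telethermometer probe just before and 1–7 h hourly after LPS; temperature index calculated from these readings. n = 6.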
# Mus musculus = assay: Analgesic activity in Swiss albino mouse assessed as inhibition of acetic acid-induced writhing at 10 mg/kg, po administered 60 mins before acetic acid challenge after 5 to 15 mins relative to control; format: functional
# Procedure, shortened: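 Female Swiss albino mice, 20±5 g, fasted overnight with free water access, dosed orally; 1 h later injected i.p. with 1% v/v acetic acid at 0.1 ml/10 g. Writhes (full hind-limb extension) counted for 15 min, starting 5 min after injection; only animals giving 20 or more writhes used. % inhibition = 100(1−Wt/Wc) vs control group mean; six animals per group.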
# Rattus norvegicus [2] = assay: Gastrointestinal toxicity in Wistar rat assessed as ulcer index at 30 mg/kg, po after 6 hrs; format: organism-based; design: dose 30 mg/kg, route oral; settings: in vivo
# Procedure, shortened: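 Female Wistar rats, 175±25 g, fasted 24 h, dosed orally once; sacrificed 6 h later by cervical dislocation. Stomach opened along greater curvature, saline-washed, mucosa inspected with a hand lens. Lesions graded I (edema/hyperemia/petechiae), II (hemorrhagic lesions with small erosions), III (deep ulcers); UI = nI + 2nII + 3nIII. Mean ± SEM, n = 6.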
# Rattus norvegicus [3] = assay: Antiarthritic activity in Albino rat assessed as inhibition of Freund's complete adjuvant-induced paw volume at 10 mg/kg, po administered for 14 days daily once starting a day before adjuvant challenge measured on day 3; format: functional
# Procedure, shortened: (§2)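 Female albino rats, 160±10 g, six per group, dosed orally once daily for 14 days starting the day before 0.1 ml Freund's complete adjuvant into the right hind paw subplantar surface. Both hind paw volumes, measured up to a mark at the lateral malleolus, taken before and daily after adjuvant.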
# Rattus norvegicus [4] = assay: Gastrointestinal toxicity in Wistar rat assessed as ulcer index at 1 mg/kg, po after 14 days; format: organism-based; design: route oral; settings: in vivo, 336 h
# Procedure, shortened: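 Gastric mucosa examined for ulceration at post-mortem of female albino rats sacrificed at the end of the 14-day once-daily oral dosing in the Freund's adjuvant arthritis study; ulcer index scored per animal. Mean ± SEM, n = 6.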
# Rattus norvegicus [5] = assay: Antiarthritic activity in Freund's complete adjuvant challenged Albino rat model assessed as change in body weight at 10 mg/kg, po administered for 14 days daily once starting a day before adjuvant challenge; format: functional; settings: 336 h, read-out: INH
# Rattus norvegicus [6] = assay: Antipyretic activity in Wistar rat assessed as change in LPS-induced rectal temperature at 10 mg/kg, po administered 30 mins before LPS challenge after 5 hrs; format: functional; procedure, shortened: as §1
# Rattus norvegicus [7] = assay: Antiinflammatory activity in Wistar rat assessed as inhibition of carrageenan-induced hind paw edema volume at 10 mg/kg, po administered 60 mins before carrageenan challenge after 6 hrs relative to control; format: functional
# Rattus norvegicus [8] = organism: Rattus norvegicus; assay: animal or person; settings: Wistar, po, read-out: INH
# Rattus norvegicus [9] = assay: Antiinflammatory activity in Wistar rat assessed as inhibition of carrageenan-induced hind paw edema volume at 10 mg/kg, po administered 60 mins before carrageenan challenge after 1 hr relative to control; format: functional
# Procedure, shortened: (§3)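 Female Wistar rats (170± 20 g), fasted overnight, n=6 per group; dosed orally, then 0.1 ml of 1% carrageenan injected subplantar into right hind paw 1 h later.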
# Rattus norvegicus [10] = assay: Antipyretic activity in Wistar rat assessed as change in LPS-induced rectal temperature at 10 mg/kg, po administered 30 mins before LPS challenge after 4 hrs; format: functional; procedure, shortened: as §1
# Rattus norvegicus [11] = assay: Antiinflammatory activity in Wistar rat assessed as inhibition of carrageenan-induced hind paw edema volume at 10 mg/kg, po administered 60 mins before carrageenan challenge after 3 hrs relative to control; format: functional; procedure, shortened: as §3
# Rattus norvegicus [12] = assay: Antiinflammatory activity in Wistar rat assessed as inhibition of carrageenan-induced hind paw edema volume at 10 mg/kg, po administered 60 mins before carrageenan challenge after 24 hrs relative to control; format: functional
# Rattus norvegicus [13] = assay: Antipyretic activity in Wistar rat assessed as change in LPS-induced rectal temperature at 10 mg/kg, po administered 30 mins before LPS challenge after 3 hrs; format: functional; procedure, shortened: as §1
# Rattus norvegicus [14] = assay: Antipyretic activity in Wistar rat assessed as change in LPS-induced rectal temperature at 10 mg/kg, po administered 30 mins before LPS challenge after 6 hrs; format: functional; procedure, shortened: as §1
# Rattus norvegicus [15] = assay: Antiarthritic activity in Albino rat assessed as inhibition of Freund's complete adjuvant-induced paw volume at 10 mg/kg, po administered for 14 days daily once starting a day before adjuvant challenge measured on day 8; format: functional; procedure, shortened: as §2
# Rattus norvegicus [16] = assay: Antipyretic activity in Wistar rat assessed as change in LPS-induced rectal temperature at 10 mg/kg, po administered 30 mins before LPS challenge after 7 hrs; format: functional; procedure, shortened: as §1
# Rattus norvegicus [17] = assay: Antipyretic activity in Wistar rat assessed as change in LPS-induced rectal temperature at 10 mg/kg, po administered 30 mins before LPS challenge after 1 hr; format: functional; procedure, shortened: as §1
# Rattus norvegicus [18] = assay: Antiinflammatory activity in Wistar rat assessed as inhibition of carrageenan-induced hind paw edema volume at 10 mg/kg, po administered 60 mins before carrageenan challenge after 4 hrs relative to control; format: functional; procedure, shortened: as §3
# Rattus norvegicus [19] = assay: Antiarthritic activity in Albino rat assessed as inhibition of Freund's complete adjuvant-induced paw volume at 10 mg/kg, po administered for 14 days daily once starting a day before adjuvant challenge measured on day 13; format: functional; procedure, shortened: as §2
compound,measurement,setting,value
COc1ccc2c(c1)c(CC(=O)O)c(C)n2C(=O)c1ccc(Cl)cc1 [INDOMETHACIN],Activity,Rattus norvegicus [1],-1.03 °C
same,inhibition in vivo at 10 mg/kg,Mus musculus,51.5%
same,UI,Rattus norvegicus [2],31.37
same,inhibition in vivo at 10 mg/kg,Rattus norvegicus [3],37.5%
same,UI,Rattus norvegicus [4],72
same,inhibition in vivo at 10 mg/kg,Rattus norvegicus [5],5.68 g
same,Activity,Rattus norvegicus [6],0.3 °C
same,inhibition in vivo at 10 mg/kg,Rattus norvegicus [7],48.1%
same,inhibition in vivo at 10 mg/kg,Rattus norvegicus [8],58%
same,inhibition in vivo at 10 mg/kg,Rattus norvegicus [9],50%
same,Activity,Rattus norvegicus [10],0.22 °C
same,inhibition in vivo at 10 mg/kg,Rattus norvegicus [11],65.2%
same,inhibition in vivo at 10 mg/kg,Rattus norvegicus [12],13.3%
same,Activity,Rattus norvegicus [13],-0.11 °C
same,Activity,Rattus norvegicus [14],0.35 °C
same,inhibition in vivo at 10 mg/kg,Rattus norvegicus [15],43.9%
same,Activity,Rattus norvegicus [16],0.55 °C
same,Activity,Rattus norvegicus [17],-0.39 °C
same,inhibition in vivo at 10 mg/kg,Rattus norvegicus [18],57.8%
same,inhibition in vivo at 10 mg/kg,Rattus norvegicus [19],46.5%
